Reference: ChEMBL document CHEMBL3045897, “Bioactivity of compounds from Acmella oleracea against Tuta absoluta (Meyrick) (Lepidoptera: Gelechiidae) and selectivity to two non-target species” (Pest Manag Sci, 2012)

Tests used:
Tetragonisca angustula = test: Contact toxicity against adult Tetragonisca angustula assessed as mortality after 24 hr; format: organism-based; settings: in vivo, topical_or_ocular
Summary of the method: (§1)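 Topical application of 0.5 µL test solution in acetone per insect; controls got 0.5 µL acetone alone. Insects were held singly with food in small petri dishes at 25 ± 0.5 °C, 75±5% RH and a 12 h photoperiod. Mortality (dead or motionless insects) was scored at 24 h.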

Solenopsis saevissima = test: Contact toxicity against adult Solenopsis saevissima assessed as mortality after 24 hr; format: organism-based; settings: in vivo, topical_or_ocular; summary of the method: as §1
[1] = Selectivity ratio of LD50 for adult Solenopsis saevissima to LD50 for second-instar larvae of Tuta absoluta
Summary of the method: (§2)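 Test solutions in acetone were applied topically at 0.5 µL per insect, with acetone alone as control. Insects were then held individually in petri dishes with food at 25 ± 0.5 °C, 75±5% RH and a 12 h photoperiod. Mortality (dead or motionless) was scored at 24 h. LD50 values came from probit analysis of dose–mortality data for each species, and SLR50 was computed from these LD50 values.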

[2] = Contact toxicity against adult Solenopsis saevissima assessed as mortality at contact LD80 for second-instar larvae of Tuta absoluta measured after 24 hr; format: organism-based; settings: in vivo, topical or ocular
Tuta absoluta [3] = test: Contact toxicity against second-instar larvae of Tuta absoluta assessed as mortality after 24 hr; format: functional; summary of the method: as §1
[4] = Selectivity ratio of LD50 for adult Tetragonisca angustula to LD50 for second-instar larvae of Tuta absoluta; summary of the method: as §2
[5] = Contact toxicity against adult Tetragonisca angustula assessed as mortality at contact LD80 for second-instar larvae of Tuta absoluta measured after 24 hr; format: organism-based; settings: in vivo, topical or ocular
Tuta absoluta [6] = test: Ratio of permethrin LD50 to compound LD50 for second-instar larvae of Tuta absoluta assessed as mortality after 24 hr; format: functional

C#CC#CCCCC/C=C/C(=O)NCC(C)C
LD80 (Tetragonisca angustula): 2.02 µg/mg | LD80 (Solenopsis saevissima): 2.22 µg/mg

C#CC#CCCCC/C=C/C(=O)NC[C@H](C)CC
LD50 (Tetragonisca angustula): 1.1 µg/mg | LD80 (Tetragonisca angustula): 2.26 µg/mg | Ratio [1]: 1.64 | LD50 (Solenopsis saevissima): 1.33 µg/mg | LD80 (Solenopsis saevissima): 4.4 µg/mg | mortality at 24 h [2]: 55% | LD50 (Tuta absoluta [3]): 0.81 µg/mg | LD80 (Tuta absoluta [3]): 1.76 µg/mg | Ratio [4]: 1.35 | mortality at 24 h [5]: 59%

CC1(C)C(C=C(Cl)Cl)C1C(=O)OCc1cccc(Oc2ccccc2)c1 (stereo not drawn) [PERMETHRIN]
LD50 (Tetragonisca angustula): 0.0003 µg/mg | LD80 (Tetragonisca angustula): 0.002 µg/mg | Ratio [1]: 0.00042 | LD50 (Solenopsis saevissima): 0.046 µg/mg | LD80 (Solenopsis saevissima): 1.458 µg/mg | mortality at 24 h [2]: 100% | LD50 (Tuta absoluta [3]): 0.71 µg/mg | LD80 (Tuta absoluta [3]): 2.57 µg/mg | Ratio [4]: 0.065 | mortality at 24 h [5]: 100%

C/C=C/C=C\CC/C=C/C(=O)NCC(C)C [Spilanthol]
LD50 (Tetragonisca angustula): 0.35 µg/mg | LD80 (Tetragonisca angustula): 0.81 µg/mg | Ratio (Tuta absoluta [6]): 5 | Ratio [1]: 1.38 | LD50 (Solenopsis saevissima): 0.18 µg/mg | LD80 (Solenopsis saevissima): 1.12 µg/mg | mortality at 24 h [2]: 68% | LD50 (Tuta absoluta [3]): 0.13 µg/mg | LD80 (Tuta absoluta [3]): 0.56 µg/mg | Ratio [4]: 2.69 | mortality at 24 h [5]: 58%
